Measured values from different studies.
Lines come from different studies, so protocols differ.

| SMILES | tested on | test | conditions | quantity | result |
| --- | --- | --- | --- | --- | --- |
| C[C@@H](Oc1cc(-c2cnn(C3CCNCC3)c2)cnc1N)c1c(Cl)ccc(F)c1Cl | NCI-H2228 | cell growth or viability, MTT | 0.04 µg/mL, 72 h | inhibition | 45.9% |
| FC1CCN(C2(CNCc3ccc(-c4ccccc4Cl)o3)COC2)C1 (centres unmarked) | A 172 | cell growth or viability | 30 µM, 48 h | viability | 60.4% |
| CCCCOc1cccc(-c2cnc3c(n2)CCCC3)c1 | Haemonchus contortus | parasite motility | 24 h, larva | IC50 | ~49.5 µM |
| Cc1ccc(C(CS(=O)(=O)c2ccccc2)=NNC2=NC(=O)C(=NNc3ccccc3)S2)cc1 | SK-MEL-23 | cell growth or viability, MTT | 0.4 µM, 48 h | viability | 50.5% |
| CCCCOc1ccc(-c2cnc3c(n2)CCCC3)cc1 | Haemonchus contortus | parasite motility | 48 h, larva | IC50 | 6.9 µM |
| CCc1cc(Nc2cc(=O)n(CCCCO)c(=O)[nH]2)ccc1C | Eggerthella lenta | microbial growth, agar dilution | 48 h | MIC | > 32 µg/mL |
| Cc1ccc(C(CS(=O)(=O)c2ccccc2)=NNc2nc(C)c(N=Nc3cccc(C)c3)s2)cc1 | SK-MEL-23 | cell growth or viability, MTT | 25 µM, 48 h | viability | 44% |
| Cc1cc(Nc2ncc(Cl)c(Nc3ccccc3S(=O)(=O)C(C)C)n2)c(OC(C)C)cc1C1CCNCC1 | NCI-H2228 | cell growth or viability, MTT | 5 µg/mL, 72 h | inhibition | 93.5% |
| O=C(Nc1ccccc1-c1ccc(F)c(F)c1)c1nccnc1C(F)(F)F | Cladosporium cucumerinum | microbial growth |  | EC50 | < 0.1 µg/mL |
| O=c1[nH]c(NCc2ccc(Cl)c(Cl)c2)nc2ncn(CCN3CCOCC3)c12 | Eggerthella lenta | microbial growth, agar dilution | 48 h | MIC | > 32 µg/mL |
| CC(C)Oc1cccc(-c2cnc3c(n2)CCCC3)c1 | Haemonchus contortus | parasite motility | 48 h, larva | IC50 | 42.4 µM |
| Cc1ccc(C(CS(=O)(=O)c2ccccc2)=NNC2=NC(=O)C(=NNc3ccc([N+](=O)[O-])cc3)S2)cc1 | SK-MEL-23 | cell growth or viability, MTT | 6.3 µM, 48 h | viability | 56.6% |
| CCCCc1cccc(-c2cnc3c(n2)CCCC3)c1 | Haemonchus contortus | parasite motility | 48 h, larva | IC50 | 23.3 µM |
| Cc1ccc(C(CS(=O)(=O)c2ccccc2)=NN=C2N=C(c3ccc(Br)cc3)CS2)cc1 | SK-MEL-23 | cell growth or viability, MTT | 6.3 µM, 48 h | viability | 63.7% |
